Source: PubChem BioAssay
In the library only some 4.5% were active in any assay of this set; here they are far more common.
RGS4 pot = RGS4 potentiators or activators, primary screen, cell-based, HEK293 M3R inducible RGS4, calcium flux. B-score at 10 µM. actives 0.92% (n = 310,000). carbachol calcium flux Fluo4; hits give low values. AID 463111, 2010;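 active = B-score of the integrated calcium signal more than 4 SD below the library mean, with starting fluorescence not abnormally high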;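 note: negative B-score means reduced calcium response which marks RGS4 activation or potentiation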
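Reagent: ECmax carbachol challenge; Test system: M3R-expressing HEK293 line, RGS4 induced by doxycycline; Schedule: overnight RGS4 induction, 30 min dye load 37 °C, 20 min compound RT; Detection: calcium dye Fluo4 fluorescence; Read-out: Agonist-evoked peak-minus-minimum fluorescence over baseline, integrated ratio, B score.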
MrgX1 antag = antagonists of human MrgX1 receptor, primary screen, HEK293 cells, Fluo-4 calcium flux; Mas-related G-protein coupled receptor member X1 (Homo sapiens), Q96LB2; BAM8-22 antagonism; hits give low values; B-score at 10 µM; actives 1.3% (n = 310,000);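 active = calcium-response B-score plate-corrected more than 3 library SD below zero, starting fluorescence within 5 deviations, no agonist response on first addition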;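 note: peak minus trough fluorescence over baseline after final BAM8-22 challenge near maximal dose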
MrgX1 ag = agonists of human MrgX1 receptor, primary screen, HEK293 cells, Fluo-4 calcium flux; Mas-related G-protein coupled receptor member X1 (Homo sapiens), Q96LB2; Fluo-4 calcium fluorescence, agonist mode; hits give high values; B-score at 10 µM; actives 0.44% (n = 310,000);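 active = calcium response B-score plate-corrected fluorescence ratio at least 3 library SD, with starting fluorescence B-score inside 5 SD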
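Material: MrgX1-expressing HEK293 cells; input: 15,000 cells per well; doses: test compound given as first of three sequential additions; schedule: overnight plating before 1 h dye loading; technique: Fluo-4 NW calcium-flux fluorescence, kinetic read; evaluation: baseline-normalised fluorescence change ratio, B-scored; control set: plate-wise positive and negative controls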
MrgX1 allo act = positive allosteric modulators of MrgX1, primary screen, HEK293 cells, Fluo-4 calcium flux. Mas-related G-protein coupled receptor member X1 (Homo sapiens), Q96LB2. FDSS; hits give high values. B-score at 10 µM. actives 0.63% (n = 310,000). AID 588675, 2011;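 active = plate-corrected calcium response at least 3 library SD above typical, normal starting fluorescence, not activating the receptor alone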;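 note: compound read alongside a low EC10 to EC30 dose of BAM8-22 agonist; peak minus trough fluorescence over baseline measured at the second addition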
PHOSPHO1 block = PubChem AID 1565. recombinant PHOSPHO1, absorbance phosphatase assay. inhibition, % at 13.3 µM. Phosphoethanolamine/phosphocholine phosphatase (Homo sapiens), Q8TCT1. actives 1.1% (n = 290,000); in the data active = inhibition above about 60%
Target sequence (Q8TCT1 whole entry, looked up): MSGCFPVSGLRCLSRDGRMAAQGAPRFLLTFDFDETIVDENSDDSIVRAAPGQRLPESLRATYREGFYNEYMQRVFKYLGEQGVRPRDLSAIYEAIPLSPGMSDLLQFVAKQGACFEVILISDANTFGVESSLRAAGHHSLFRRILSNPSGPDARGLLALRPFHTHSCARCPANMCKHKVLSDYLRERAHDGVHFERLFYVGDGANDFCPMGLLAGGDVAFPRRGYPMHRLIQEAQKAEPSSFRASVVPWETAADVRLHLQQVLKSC
RGS4 inh = RGS4 inhibitors, primary screen, cell-based, HEK293 M3R inducible RGS4, calcium flux; actives 0.45% (n = 310,000); AID 463165, 2010; Fluo-4 calcium flux; hits give high values; triggered by carbachol at its EC20; B-score at 10 µM; Regulator of G-protein signaling 4 (Homo sapiens), P49798;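 active = B-score, a plate-corrected calcium signal, over three deviations above library mean, with baseline fluorescence within five deviations of library mean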;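 note: RGS4 expression induced by doxycycline in cells with stable M3 receptor; B-score is computed from the integrated fluorescence ratio over baseline after carbachol; higher B-score means a larger calcium signal and so more RGS4 inhibition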
Target sequence (P49798 whole entry, looked up): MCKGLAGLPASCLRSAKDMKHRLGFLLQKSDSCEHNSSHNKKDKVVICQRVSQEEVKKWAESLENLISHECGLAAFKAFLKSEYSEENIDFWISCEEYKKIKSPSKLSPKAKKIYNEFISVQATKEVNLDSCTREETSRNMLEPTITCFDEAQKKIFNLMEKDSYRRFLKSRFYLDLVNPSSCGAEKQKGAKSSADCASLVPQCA
MrgX1 allo conf = MrgX1 positive allosteric modulators, duplicate retest, confirmation, HEK293 cells, Fluo-4 calcium flux; shares compounds with MrgX1 allo act; Fluo-4 calcium fluorescence, FDSS; activation (ratio percentage), % at 10 µM; actives 13% (n = 1,200); AID 602413, 2012;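 active = ratio at least 3 SD above the weak peptide control, stable starting fluorescence, no direct agonism earlier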;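 note: compound followed by low BAM8-22 agonist challenge near EC20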
HEK293 Ca flux = nonspecific calcium signal in parental HEK293, confirmation, counter-screen for MrgX1 antagonist project, parental HEK293 cells, Fluo-4 calcium flux. shares compounds with MrgX1 antag. Fluo-4 calcium fluorescence, FDSS. fluorescence ratio F(max-min)/F0 at 10 µM. actives 2% (n = 4,000). AID 624111, 2012;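 active = duplicate-averaged calcium fluorescence ratio at least three times the standard deviation of buffer wells, a nonspecific response in parental cells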
HEK293 Ca counter = calcium response in parental HEK293 cells, primary screen, counter-screen for MrgX1 allosteric activator project, cell-based, Fluo-4 calcium flux, duplicate. shares compounds with MrgX1 antag. Fluo-4 fluorescence ratio; hits give high values. fluorescence ratio F(max-min)/F0 at 10 µM. actives 0.4% (n = 4,000). AID 624114, 2012;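 active = calcium fluorescence ratio, averaged over duplicates, at least 3 SD of the buffer-well ratio, meaning a nonspecific response in receptor-free cells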;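 note: untransfected parental HEK293 lacking MrgX1 used as counterscreen for MrgX1 allosteric activators; fluorescence change taken during the second addition on a kinetic imager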
HEK293 Ca cntr2 = calcium response in parental HEK293 cells, primary screen, counter-screen for MrgX1 agonist project, cell-based, Fluo-4 calcium flux, duplicate, agonist mode. shares compounds with MrgX1 antag. Fluo-4 calcium fluorescence (FDSS); hits give high values. fluorescence ratio F(max-min)/F0 at 10 µM. actives 8.7% (n = 4,000). AID 624115, 2012;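 active = calcium fluorescence ratio at least three times the spread of buffer wells, meaning a non-specific response in parental cells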
* hit, by the source's call; i = inactive; . = not tested or not shown.

SMILES | RGS4 pot | MrgX1 antag | MrgX1 ag | MrgX1 allo act | PHOSPHO1 block | RGS4 inh | MrgX1 allo conf | HEK293 Ca flux | HEK293 Ca counter | HEK293 Ca cntr2
COc1ccc(C(=O)C2CCN(CC(=O)Nc3ccc(OC)cc3OC)CC2)cc1 | i | i | i | 7.46* | -1.0 | i | i | i | i | i
CCCCN(C)C(=O)c1nc2ccccn2c1CN1CCC[C@H]1CO | i | i | i | i | . | i | . | . | . | .
Cc1cc(C)cc(C(=O)Nc2c3c(nn2C(C)(C)C)CS(=O)(=O)C3)c1 | i | i | i | i | 34.4 | i | . | . | . | .
CCOc1ccccc1NC(=O)Cc1coc2ccc(C)cc12 | i | i | i | 13.8* | 8.4 | i | i | i | i | i
Nc1nc(OCC(F)(F)F)cc(Oc2ccccc2F)n1 | i | i | i | 9.77* | -1.0 | i | i | i | i | i
CC(C)C1CC(C(F)(F)F)n2nc(C(=O)O)cc2N1 (stereo not drawn) | i | i | i | i | 10.2 | i | . | . | . | .
Cc1cc(-c2nnnn2-c2ccc(C(F)(F)F)cc2)no1 | i | i | i | 6.98* | 3.8 | i | i | i | i | i
COc1ccc(/C=C2\SC(=S)N(CCCC(=O)Nc3ccccc3C(=O)O)C2=O)cc1OC | i | i | i | 21.9* | 14.7 | i | i | i | i | 52.6*
CCn1nc(C)c(CCC(=O)O)c1C | i | i | i | 10.1* | 14.6 | i | i | i | i | i
COC(=O)Cn1c2ccc(Cl)cc2c2nc(C)sc21 | i | i | i | i | -12.7 | i | . | . | . | .
CC(C)S(=O)(=O)C1=NSC2=NC(=O)/C(=C\c3ccc(OC(=O)c4ccco4)cc3)C(=N)N21 | i | i | i | 34.6* | 54.3 | i | i | i | i | i
COc1ccc(S(=O)(=O)c2c(O)c3ccc(C(=O)Nc4cccc(F)c4)cc3[nH]c2=O)cc1 | i | i | i | 17.5* | 52.8 | i | i | i | i | i
Cc1ccc(S(=O)(=O)N2N=C3CCCCC3C2(O)C(F)(F)F)cc1 (stereo not drawn) | i | i | i | i | 39.9 | i | . | . | . | .
COc1ccc(CNc2cccc(F)c2)cc1Br | i | i | i | 6.5* | 14.8 | i | i | i | i | i
CCCc1cc(=O)oc2cc(C)cc(OC(C)C(=O)NCCCn3ccnc3)c12 (stereo not drawn) | i | i | i | i | 26.6 | i | . | . | . | .
COc1ccc(C(=O)c2sc(Nc3ccccc3)nc2N)cc1OC | i | i | i | i | 31.6 | i | . | . | . | .
COc1ccc(NC(=O)c2nc[nH]c2C(=O)N2CCC(C)CC2)cc1 | i | i | i | 8.16* | 20.4 | i | i | i | i | i
